pIC50: −log10 of the molar value. Converted amounts (≈) assume the structure as drawn.

One assay has as its system Raoultella planticola. The experiment in a line: Antimicrobial activity against Klebsiella planticola MTCC 530 after 18 hrs by microtitre broth dilution method. The format is functional. Particulars: MTCC 530, 18 h. In short, it runs like this: (§1)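 Microtiter broth dilution; MIC per pathogen taken from four individual observations; ciprofloxacin as bacterial positive control.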

The test system of another assay is A549. The experiment in a line: Cytotoxicity against human A549 cells by MTT assay. The format is functional, cell-based. An outline of the steps: (§2)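 MTT read-out (Mosmann method); absorbance dose–response curves plotted and IC50 calculated from them; each cell line's value is the mean of two independent experiments; doxorubicin as positive control.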
Background: Tetrazolium dyes change colour on reduction, which living cells bring about.

Another assay concerns Bacillus subtilis. The assay is described as follows: Antimicrobial activity against Bacillus subtilis MTCC 121 after 18 hrs by microtitre broth dilution method. The assay is classed as functional. Particulars: MTCC 121, 18 h. In short, it runs like this: as §1
A general note: Dilution methods test growth across graded concentrations, often in twofold steps.

The next assay deals with COLO 205. The assay is described as follows: Cytotoxicity against human COLO205 cells by MTT assay. The format is functional, cell-based. In short, it runs like this: as §2
The test system of a further assay is MDA-MB-231. The experiment in a line: Cytotoxicity against human MDA-MB-231 cells by MTT assay. The assay is classed as functional, cell-based. In short, it runs like this: as §2
The subject of a further assay is HepG2. The experiment in a line: Cytotoxicity against human HepG2 cells by MTT assay. The format is functional, cell-based. In short, it runs like this: as §2
The test system of a further assay is Staphylococcus aureus. The experiment in a line: Antimicrobial activity against Staphylococcus aureus MTCC 96 after 18 hrs by microtitre broth dilution method. The assay is classed as functional. Particulars: MTCC 96, 18 h. An outline of the steps: as §1
A further assay relates to DU-145. The assay is described as follows: Cytotoxicity against human DU145 cells by MTT assay. The format is functional, cell-based. An outline of the steps:
as §2

Another assay deals with Pseudomonas aeruginosa. The assay is described as follows: microbe, parasite or virus in culture. Particulars: MTCC 2453, 18 h.
A further assay concerns Escherichia coli. The experiment in a line: microbe, parasite or virus in culture. Particulars: MTCC 739, 18 h.

Regarding `CCC[C@H]1OC(=O)[C@H](O)CC/C=C/C[C@@H]1O`, the MIC with Raoultella planticola turned out to be 15.6 µg/mL (≈ 68.3 µM); against Bacillus subtilis, 15.6 µg/mL (≈ 68.3 µM); against Staphylococcus aureus it was 7.8 µg/mL (≈ 34.2 µM). For the same compound, the pIC50 in the assay on A549 is 5.09; in the assay on COLO 205, 5.29; in the assay on MDA-MB-231 it was 5.21; in the assay on HepG2, 5.04; in the assay with DU-145 it was 5.05.

Consider `O=C(O)c1cn(C2CC2)c2cc(N3CCNCC3)c(F)cc2c1=O` [CIPROFLOXACIN], for which the MIC in the assay on Raoultella planticola, in the assay on Bacillus subtilis, with Pseudomonas aeruginosa, in the assay on Escherichia coli and with Staphylococcus aureus was 0.9 µg/mL (≈ 2.72 µM) each time.

For `COc1cccc2c1C(=O)c1c(O)c3c(c(O)c1C2=O)C[C@@](O)(C(=O)CO)C[C@@H]3O[C@H]1C[C@H](N)[C@H](O)[C@H](C)O1` [DOXORUBICIN], the pIC50 in the assay with COLO 205 is 6.30; in the assay on DU-145, 6.22.

In general, pIC50 refers to −log10 of the IC50, conventionally taken in molar units. Read a low pIC50 as a high IC50.
